Results from ChEMBL document CHEMBL5584277, “Identification of 5-Thiocyanatothiazol-2-amines Disrupting WDR5-MYC Protein-Protein Interactions” (ACS Med Chem Lett, 2024).

What was measured:
WDR5-MYC = WDR5-MYC (Homo sapiens, UniProt P61964); assay: Disruption of WDR5/5-FAM-labelled MYC (261 to 267 residues)(unknown origin) interaction incubated for 120 mins by FP assay; type: protein assay
Method in brief: (§1)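 FP competition with reporter probe from MYC MbIIIb residues E261–V267 bound to WDR5, compound concentration varied, DMSO as negative control. Ki obtained by fitting FP signal change to a hyperbolic function. Unlabelled MYC peptide run as assay quality control.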

[1] = target: WD repeat-containing protein 5 (Homo sapiens) (UniProt P61964); assay: Binding affinity to WDR5 (unknown origin) assessed as decrease in melting temperature by DSF assay relative to control
Method in brief: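 DSF with WDR5 protein, with DMSO as the reference group. The inflection-point temperature (Ti) of WDR5 was monitored after compound treatment, and the change is reported as ΔTi relative to DMSO.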

Raji = assay: Antiproliferative activity against human Raji cells incubated for 72 hrs by SRB assay; type: functional, cell-based
Ramos = assay: Antiproliferative activity against human Ramos cells incubated for 72 hrs by SRB assay; type: functional, cell-based
SUD4 = assay: Antiproliferative activity against human SU-DHL-4 cells incubated for 72 hrs by SRB assay; type: functional, cell-based; conditions: SU-DHL-4, 72 h
HL-60 = assay: Antiproliferative activity against human HL-60 cells incubated for 72 hrs by SRB assay; type: functional, cell-based; conditions: HL-60, 72 h
NCI-H1299 = assay: Antiproliferative activity against human NCI-H1299 cells incubated for 72 hrs by SRB assay; type: functional, cell-based; conditions: NCI-H1299, 72 h
WDR5-MYC (Homo sapiens) [2] = target: T1, WDR5-MYC (Homo sapiens) (UniProt P61964+P01106); assay: Disruption of His-tagged recombinant WDR5 (unknown origin)/HEK293T cell lysate-derived C-MYC (unknown origin) protein-protein interaction assessed as dissociation of protein complex incubated for 120 mins by Co-IP assay
WDR5-MYC (Homo sapiens) [3] = target: T1, WDR5-MYC (Homo sapiens); assay: Disruption of WDR5/5-FAM-labelled MYC (261 to 267 residues)(unknown origin) interaction by FP assay; type: protein assay; conditions: time 0.5-6 hrs; method in brief: as §1
WDR5-MYC (Homo sapiens) [4] = target: T1, WDR5-MYC (Homo sapiens); assay: Disruption of WDR5/5-FAM-labelled MYC (261 to 267 residues)(unknown origin) interaction incubated for 0.5 hrs by FP assay relative to control; type: protein assay
Method in brief: (§2)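 Time-course FP competition between WDR5 and MYC-derived probe (E261–V267). Compound titrated and read after incubation times from 30 to 360 min. Maximal inhibition (%) and potency taken at each time point from the inhibition curves.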

WDR5-MYC (Homo sapiens) [5] = target: T1, WDR5-MYC (Homo sapiens); assay: Disruption of WDR5/5-FAM-labelled MYC (261 to 267 residues)(unknown origin) interaction incubated for 6 hrs by FP assay relative to control; type: protein assay; method in brief: as §2
WDR5-MYC (Homo sapiens) [6] = target: T1, WDR5-MYC (Homo sapiens); assay: Disruption of WDR5/5-FAM-labelled MYC (261 to 267 residues)(unknown origin) interaction assessed as fold increase in activity incubated for 0.5 to 6 hrs by FP assay relative to control; type: protein assay; conditions: time 0.5-6 hrs
Method in brief: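 Fluorescence polarization with WDR5 and a reporter peptide probe from MYC MbIIIb residues E261–V267. Compounds and WDR5 were incubated for 30 to 360 min before reading. FP signal was recorded over varying compound concentrations and fitted to a hyperbolic function to give Ki. DMSO served as negative control, and free MYC peptide was the quality control.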

WDR5-MYC (Homo sapiens) [7] = target: T1, WDR5-MYC (Homo sapiens); assay: Disruption of WDR5/5-FAM-labelled MYC (261 to 267 residues)(unknown origin) interaction at 50 uM incubated for 120 mins by FP assay relative to control; type: protein assay
Method in brief: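 Single-point FP screen at 50 μM compound, signal read against DMSO control. Inhibition rate given as mean of n = 2.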

[8] = target: WD repeat-containing protein 5 (Homo sapiens) (UniProt P61964); assay: Binding affinity to WDR5 (unknown origin) assessed as increase in melting temperature by DSF assay relative to control
Method in brief: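 Differential scanning fluorimetry on WDR5 protein, compounds against DMSO. Inflection-point temperature (Ti) monitored, shift given as ΔTi relative to DMSO group.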

Question: How did the Ki (WDR5-MYC) turn out when `N#CSc1sc(N)nc1-c1ccc(O)cc1` was run?
Answer: 2400 nM

Question: And the ΔTm [1]?
Answer: -2.7 °C

Question: And the IC50 (Raji)?
Answer: 710 nM

Question: And the IC50 (Ramos)?
Answer: 1060 nM

Question: And the IC50 (SUD4)?
Answer: 1430 nM

Question: What about the IC50 (HL-60) of the same compound?
Answer: 3030 nM

Question: What about the IC50 (NCI-H1299) of the same compound?
Answer: 3700 nM

Question: And the Activity (WDR5-MYC (Homo sapiens) [2])?
Answer: Dose-Dependent Effect

Question: `N#CSc1cnc(N)s1` was tested. Which Ki (WDR5-MYC) did it give?
Answer: 6100 nM

Question: How did the Ki (WDR5-MYC) turn out when `CNc1nc(-c2ccc(Cl)cc2)c(SC#N)s1` was run?
Answer: 1200 nM

Question: For `N#CSc1sc(N)nc1-c1ccc(Cl)cc1`, which Ki (WDR5-MYC) is on record?
Answer: 1300 nM

Question: And the Activity (WDR5-MYC (Homo sapiens) [3])?
Answer: Dose-Dependent Effect

Question: And the Activity (WDR5-MYC (Homo sapiens) [4])?
Answer: 33.2%

Question: What about the Activity (WDR5-MYC (Homo sapiens) [5]) of the same compound?
Answer: 51.2%

Question: What about the fold change (FC) (WDR5-MYC (Homo sapiens) [6]) of the same compound?
Answer: 1.5

Question: What about the ΔTm [1] of the same compound?
Answer: -2.7 °C

Question: For `COc1ccc(-c2nc(N)sc2SC#N)cc1`, which Ki (WDR5-MYC) is on record?
Answer: 2900 nM

Question: How did the Ki (WDR5-MYC) turn out when `N#CSc1sc(N)nc1-c1ccc(Br)cc1` was run?
Answer: 900 nM

Question: Which Ki (WDR5-MYC) does the source give for `N#CSc1sc(N)nc1-c1cccc([N+](=O)[O-])c1` here?
Answer: 4100 nM

Question: For `N#CSc1sc(N)nc1-c1ccc(F)cc1`, which Ki (WDR5-MYC) is on record?
Answer: 3200 nM

Question: With `Nc1nc(-c2ccc(Cl)cc2)c(Br)s1` as the compound, how does the inhibition (WDR5-MYC (Homo sapiens) [7]) read?
Answer: -5%

Question: Which inhibition (WDR5-MYC (Homo sapiens) [7]) does the source give for `Nc1nc(-c2ccc(Cl)cc2)cs1` here?
Answer: 0.9%

Question: For `N#CSc1sc(Nc2ccccn2)nc1-c1ccc(Cl)cc1`, which Ki (WDR5-MYC) is on record?
Answer: > 50000 nM

Question: For `N#CSc1sc(N)nc1-c1ccc(C(F)(F)F)cc1`, which Ki (WDR5-MYC) is on record?
Answer: 1500 nM

Question: `Cc1ccc(-c2nc(N)sc2SC#N)cc1` was tested. Which Ki (WDR5-MYC) did it give?
Answer: 3000 nM

Question: `COc1ccc(Br)cc1S(=O)(=O)Nc1cc(Cl)ccc1O` was tested. Which Ki (WDR5-MYC) did it give?
Answer: 16300 nM

Question: And the ΔTm [8]?
Answer: 1.4 °C

Question: Which Ki (WDR5-MYC) does the source give for `N#CSc1sc(N)nc1-c1ccccc1Br` here?
Answer: 3000 nM

Question: `CS(=O)(=O)c1sc(N)nc1-c1ccc(Cl)cc1` was tested. Which inhibition (WDR5-MYC (Homo sapiens) [7]) did it give?
Answer: -10%

Question: `C[S+]([O-])c1sc(N)nc1-c1ccc(Cl)cc1` (stereo unspecified) was tested. Which inhibition (WDR5-MYC (Homo sapiens) [7]) did it give?
Answer: 0.4%

Question: For `N#CSc1sc(NC(=O)c2ccc(Cl)cc2)nc1-c1ccc(Cl)cc1`, which Ki (WDR5-MYC) is on record?
Answer: > 50000 nM

Question: For `N#CSc1sc(N)nc1-c1ccccc1Cl`, which Ki (WDR5-MYC) is on record?
Answer: 2600 nM

Question: `CCOc1ccc(-c2nc(N)sc2SC#N)cc1Br` was tested. Which Ki (WDR5-MYC) did it give?
Answer: 6300 nM

Question: `Cc1ccc(S(=O)(=O)Nc2nc(-c3ccc(Cl)cc3)c(SC#N)s2)cc1` was tested. Which Ki (WDR5-MYC) did it give?
Answer: 54500 nM

Question: `COC(=O)c1ccc(-c2nc(N)sc2SC#N)cc1` was tested. Which Ki (WDR5-MYC) did it give?
Answer: 1700 nM

Question: `CC(C)C(=O)Nc1nc(-c2ccc(Cl)cc2)c(SC#N)s1` was tested. Which Ki (WDR5-MYC) did it give?
Answer: 1600 nM

Question: With `N#Cc1sc(N)nc1-c1ccc(Cl)cc1` as the compound, how does the inhibition (WDR5-MYC (Homo sapiens) [7]) read?
Answer: 1.1%

Question: With `N#CSc1sc(N)nc1-c1cccc(Br)c1` as the compound, how does the Ki (WDR5-MYC) read?
Answer: 2600 nM

Question: What does the source list for `CNC(=O)c1ccc(-c2nc(N)sc2SC#N)cc1`?
Answer: Ki (WDR5-MYC): 1000 nM; ΔTm [1]: -5.8 °C; IC50 (Raji): 1520 nM; IC50 (Ramos): 1510 nM; IC50 (SUD4): 2200 nM; IC50 (HL-60): 5320 nM; IC50 (NCI-H1299): 7400 nM; Activity (WDR5-MYC (Homo sapiens) [2]): Dose-Dependent Effect
